Source: ChEMBL document CHEMBL1828620, “Synthesis of novel 6-phenyl-2,4-disubstituted pyrimidine-5-carbonitriles as potential antimicrobial agents” (2011)
Converted amounts (≈) assume the structure as drawn.

Legend:
Type in all cases: functional
Bacillus subtilis [1] = assay: Antimicrobial activity against Bacillus subtilis IFO 3007 at 200 ug/disc after 24 hrs by agar disc diffusion method; settings: IFO 3007, 24 h, read-out: DIZ
In short: (§1)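 Agar disc diffusion: sterile 8 mm filter-paper discs moistened with compound solution in DMSO, placed on agar plates each pre-inoculated with one organism; plates held at 37 °C; growth inhibition zone diameter measured after 24 h (bacteria) or 48 h (C. albicans).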

Pseudomonas aeruginosa [2] = assay: Antimicrobial activity against Pseudomonas aeruginosa IFO 3448 at 200 ug/disc after 24 hrs by agar disc diffusion method; settings: IFO 3448, 24 h, read-out: DIZ; in short: as §1
Candida albicans [3] = assay: Antifungal activity against Candida albicans IFO 0583 at 200 ug/disc after 48 hrs by agar disc diffusion method; settings: IFO 0583, 48 h, read-out: DIZ; in short: as §1
Escherichia coli [4] = assay: Antimicrobial activity against Escherichia coli IFO 3301 at 200 ug/disc after 24 hrs by agar disc diffusion method; settings: IFO 3301, 24 h, read-out: DIZ; in short: as §1
Micrococcus luteus [5] = assay: Antimicrobial activity against Micrococcus luteus IFO 3232 at 200 ug/disc after 24 hrs by agar disc diffusion method; settings: IFO 3232, 24 h, read-out: DIZ; in short: as §1
Staphylococcus aureus [6] = assay: Antimicrobial activity against Staphylococcus aureus IFO 3060 at 200 ug/disc after 24 hrs by agar disc diffusion method; settings: IFO 3060, 24 h, read-out: DIZ; in short: as §1
Bacillus subtilis [7] = assay: Antimicrobial activity against Bacillus subtilis IFO 3007 after 24 hrs by two fold serial dilution method
Staphylococcus aureus [8] = assay: Antimicrobial activity against Staphylococcus aureus IFO 3060 after 24 hrs by two fold serial dilution method
Micrococcus luteus [9] = assay: Antimicrobial activity against Micrococcus luteus IFO 3232 after 24 hrs by two fold serial dilution method
Pseudomonas aeruginosa [10] = assay: Antimicrobial activity against Pseudomonas aeruginosa IFO 3448 after 24 hrs by two fold serial dilution method
Micrococcus luteus [11] = assay: Antimicrobial activity against Micrococcus luteus IFO 3232 at 100 ug/disc after 24 hrs by agar disc diffusion method; in short: as §1
Pseudomonas aeruginosa [12] = assay: Antimicrobial activity against Pseudomonas aeruginosa IFO 3448 at 100 ug/disc after 24 hrs by agar disc diffusion method; in short: as §1
Staphylococcus aureus [13] = assay: Antimicrobial activity against Staphylococcus aureus IFO 3060 at 100 ug/disc after 24 hrs by agar disc diffusion method; in short: as §1
Escherichia coli [14] = assay: Antimicrobial activity against Escherichia coli IFO 3301 at 100 ug/disc after 24 hrs by agar disc diffusion method; in short: as §1
Bacillus subtilis [15] = assay: Antimicrobial activity against Bacillus subtilis IFO 3007 at 100 ug/disc after 24 hrs by agar disc diffusion method; in short: as §1
Escherichia coli [16] = assay: Antimicrobial activity against Escherichia coli IFO 3301 after 24 hrs by two fold serial dilution method
Candida albicans [17] = assay: Antifungal activity against Candida albicans IFO 0583 at 100 ug/disc after 48 hrs by agar disc diffusion method; settings: IFO 0583, 48 h, read-out: DIZ; in short: as §1

MIC (Bacillus subtilis [7]; IFO 3007, 24 h) [µg/mL]	MIC (Staphylococcus aureus [8]; IFO 3060, 24 h) [µg/mL]	Compound	zone of inhibition at 200 µg/disc (Bacillus subtilis [1]) [mm]	zone of inhibition at 200 µg/disc (Pseudomonas aeruginosa [2]) [mm]	zone of inhibition at 200 µg/disc (Candida albicans [3]) [mm]	zone of inhibition at 200 µg/disc (Escherichia coli [4]) [mm]	zone of inhibition at 200 µg/disc (Micrococcus luteus [5]) [mm]	zone of inhibition at 200 µg/disc (Staphylococcus aureus [6]) [mm]	further results
		N#Cc1c(Nc2ccccc2C(F)(F)F)nc(SCc2ccc(Cl)cc2)nc1-c1ccccc1	12	< 10	< 10	< 10	10	12	
		N#Cc1c(-c2ccccc2)nc(SCc2ccccc2)[nH]c1=O	17	< 10	< 10	< 10	16	16	
2 (≈ 6.96 µM)	8 (≈ 27.8 µM)	COCCSc1nc(-c2ccccc2)c(C#N)c(=O)[nH]1	22	10	< 10	12	17	18	
		N#Cc1c(Nc2cccc(C(F)(F)F)c2)nc(SCc2ccc(Cl)cc2)nc1-c1ccccc1	14	< 10	< 10	< 10	11	14	
1 (≈ 2.24 µM)	2 (≈ 4.47 µM)	N#Cc1c(Nc2ccc(F)cc2)nc(SCc2ccc(Cl)cc2)nc1-c1ccccc1	18	< 10	< 10	< 10	19	16	MIC (Micrococcus luteus [9]; IFO 3232, 24 h): 4 µg/mL (≈ 8.95 µM)
8 (≈ 22.6 µM)	8 (≈ 22.6 µM)	N#Cc1c(O)nc(SCc2ccc(Cl)cc2)nc1-c1ccccc1	19	12	< 10	14	19	20	MIC (Micrococcus luteus [9]; IFO 3232, 24 h): 8 µg/mL (≈ 22.6 µM)
		GENTAMICIN SULFATE							MIC (Pseudomonas aeruginosa [10]): 1 µg/mL; inhibition zone (IZ) (Micrococcus luteus [11]): 18 mm; MIC (Bacillus subtilis [7]): 2 µg/mL; inhibition zone (IZ) (Pseudomonas aeruginosa [12]): 19 mm; inhibition zone (IZ) (Staphylococcus aureus [13]): 26 mm; MIC (Micrococcus luteus [9]): 2 µg/mL; inhibition zone (IZ) (Escherichia coli [14]): 20 mm; MIC (Staphylococcus aureus [8]): 2 µg/mL; inhibition zone (IZ) (Bacillus subtilis [15]): 25 mm; MIC (Escherichia coli [16]): 0.5 µg/mL
4 (≈ 13.3 µM)	4 (≈ 13.3 µM)	CCOCCSc1nc(-c2ccccc2)c(C#N)c(=O)[nH]1	24	11	< 10	14	17	21	
		Cc1cccc(Sc2nc(SCc3ccc(Cl)cc3)nc(-c3ccccc3)c2C#N)c1	< 10	< 10	< 10	< 10	< 10	< 10	
2 (≈ 5.93 µM)	4 (≈ 11.9 µM)	N#Cc1c(-c2ccccc2)nc(SCc2ccc(F)cc2)[nH]c1=O	26	14	< 10	18	21	22	MIC (Micrococcus luteus [9]; IFO 3232, 24 h): 4 µg/mL (≈ 11.9 µM); MIC (Escherichia coli [16]; IFO 3301, 24 h): 8 µg/mL (≈ 23.7 µM)
		CCSCCSc1nc(-c2ccccc2)c(C#N)c(=O)[nH]1	16	14	12	16	12	12	
8 (≈ 26.4 µM)		CSCCSc1nc(-c2ccccc2)c(C#N)c(=O)[nH]1	18	18	14	21	15	16	
		N#Cc1c(Nc2ccc(C(F)(F)F)cc2)nc(SCc2ccc(Cl)cc2)nc1-c1ccccc1	17	< 10	< 10	< 10	13	15	
		Clc1ccccc1C(c1ccccc1)(c1ccccc1)n1ccnc1 [CLOTRIMAZOLE]							zone of inhibition at 100 µg/disc (Candida albicans [17]): 21 mm
1 (≈ 2.82 µM)	0.5 (≈ 1.41 µM)	N#Cc1c(-c2ccccc2)nc(SCc2ccc([N+](=O)[O-])o2)[nH]c1=O	28	21	11	22	24	33	MIC (Pseudomonas aeruginosa [10]; IFO 3448, 24 h): 4 µg/mL (≈ 11.3 µM); MIC (Micrococcus luteus [9]; IFO 3232, 24 h): 1 µg/mL (≈ 2.82 µM); MIC (Escherichia coli [16]; IFO 3301, 24 h): 2 µg/mL (≈ 5.64 µM)
		N#Cc1c(-c2ccccc2)nc(SCOCc2ccccc2)[nH]c1=O	16	< 10	< 10	< 10	13	14	
		N#Cc1c(Cl)nc(SCc2ccc(Cl)cc2)nc1-c1ccccc1	26	14	12	16	18	24	
		Cc1ccc(Sc2nc(SCc3ccc(Cl)cc3)nc(-c3ccccc3)c2C#N)cc1	13	< 10	< 10	< 10	11	14	
		N#Cc1c(Sc2ccccc2)nc(SCc2ccc(Cl)cc2)nc1-c1ccccc1	14	< 10	< 10	< 10	12	12	
		N#Cc1c(-c2ccccc2)nc(SCc2ccc([N+](=O)[O-])cc2)[nH]c1=O	17	< 10	< 10	12	13	14	
		Cc1ccccc1Sc1nc(SCc2ccc(Cl)cc2)nc(-c2ccccc2)c1C#N	< 10	< 10	< 10	< 10	< 10	< 10	

Compound	MIC (Bacillus subtilis [7]; IFO 3007, 24 h) [µg/mL]	MIC (Staphylococcus aureus [8]; IFO 3060, 24 h) [µg/mL]	zone of inhibition at 200 µg/disc (Bacillus subtilis [1]) [mm]	zone of inhibition at 200 µg/disc (Pseudomonas aeruginosa [2]) [mm]	zone of inhibition at 200 µg/disc (Candida albicans [3]) [mm]	zone of inhibition at 200 µg/disc (Escherichia coli [4]) [mm]	zone of inhibition at 200 µg/disc (Micrococcus luteus [5]) [mm]	zone of inhibition at 200 µg/disc (Staphylococcus aureus [6]) [mm]	further results
CC1(C)S[C@@H]2[C@H](NC(=O)[C@H](N)c3ccccc3)C(=O)N2[C@H]1C(=O)O.O.O.O [AMPICILLIN TRIHYDRATE]	0.5	2							MIC (Pseudomonas aeruginosa [10]; IFO 3448, 24 h): 2 µg/mL; zone of inhibition at 100 µg/disc (Micrococcus luteus [11]; IFO 3232, 24 h, read-out: DIZ): 19 mm; zone of inhibition at 100 µg/disc (Pseudomonas aeruginosa [12]; IFO 3448, 24 h, read-out: DIZ): 17 mm; zone of inhibition at 100 µg/disc (Staphylococcus aureus [13]; IFO 3060, 24 h, read-out: DIZ): 23 mm; MIC (Micrococcus luteus [9]; IFO 3232, 24 h): 2 µg/mL; zone of inhibition at 100 µg/disc (Escherichia coli [14]; IFO 3301, 24 h, read-out: DIZ): 17 mm; zone of inhibition at 100 µg/disc (Bacillus subtilis [15]; IFO 3007, 24 h, read-out: DIZ): 21 mm
